Published values gathered from unrelated publications.
MAOB: Amine oxidase [flavin-containing] B (MAOB, Homo sapiens, UniProt P27338)
emrE: emrE (Escherichia coli, UniProt P23895)
CA9: Carbonic anhydrase 9 (CA9, Homo sapiens, UniProt Q16790)
HRH1: Histamine H1 receptor (HRH1, Homo sapiens, UniProt P35367)
CHRNA9: Neuronal acetylcholine receptor subunit alpha-9 (CHRNA9, Homo sapiens, UniProt Q9UGM1)

SMILES	target	test	system	setting	quantity	value
CC[C@H](C)[C@H](NC(=O)[C@H](C)NC(=O)[C@H](CCC(=O)O)NC(=O)[C@H](Cc1c[nH]cn1)NC(=O)[C@H](CC(C)C)NC(=O)[C@@H](NC(=O)[C@H](Cc1ccccc1)NC(=O)[C@H](CO)NC(=O)[C@@H](NC(=O)[C@H](CC(C)C)NC(=O)[C@H](CC(=O)O)NC(=O)[C@H](CC(C)C)NC(=O)[C@@H]1CCCN1)[C@@H](C)O)C(C)C)C(=O)O	MAOB	enzyme activity, inhibitor, fluorescence	–	–	IC50	1900 µM
Cc1nccc2c1[nH]c1ccccc12	emrE	binding, fluorescence	–	–	Kd	46 µM
N#C[Se]CCCCOc1ccc2c(-c3ccccc3)cc(=O)oc2c1	CA9	enzyme activity, inhibitor, stopped-flow	–	–	Ki	0.211 µM
CCCCC1CNC2CCc3ccc(OC)cc3C12 (racemic)	HRH1	ligand displacement, radioligand	–	–	Ki	0.135 µM
CN1CC[C@@]2(C)c3cc(OC(=O)Nc4ccccc4)ccc3N(C)[C@@H]12	Retinaldehyde dehydrogenase 3 (ALDH1A3, Homo sapiens, UniProt P47895)	enzyme activity, inhibitor	–	–	IC50	< 10 µM
Cc1c(Cl)c(=O)oc2cc(OCCCC[Se]C#N)ccc12	CA9	enzyme activity, inhibitor, stopped-flow	–	–	Ki	0.0429 µM
CC1=C(O)C(=O)C=C2C1=CC=C1[C@@]2(C)CC[C@@]2(C)[C@@H]3C[C@](C)(C(=O)O)CC[C@]3(C)CC[C@]12C	Cytochrome P450 3A5 (CYP3A5, Homo sapiens, UniProt P20815)	binding, BLI	SAS	–	Kd	2.07 µM
CCC[N+]1(C)CCN(c2ccccc2)CC1	CHRNA9	ion current, agonist, two-electrode voltage clamp	–	oocytes	EC50	60 µM
CCOC(=O)c1ccc(OC(=O)CCCCCN=C(N)N)cc1	Urokinase-type plasminogen activator (PLAU, Homo sapiens, UniProt P00749)	enzyme activity, inhibitor	–	–	IC50	0.0236 µM
COc1cc2c(cc1OC)CN(CCc1ccc(NC(=O)c3cccc4c(=O)c5cccc(OC)c5[nH]c34)cc1)CC2	HRH1	cell-free assay	–	–	Ki	> 10 µM
C[n+]1ccc(-c2cc[n+](C)cc2)cc1	emrE	binding, fluorescence	–	–	Kd	73 µM
CC[C@H](C)[C@H](N)C(=O)N1CCC[C@H]1C(=O)N1CCC[C@H]1C(=O)NCC(=O)N[C@H](C(=O)N1CCC[C@H]1C(=O)N[C@@H](Cc1ccc(O)cc1)C(=O)O)C(C)C	MAOB	enzyme activity, inhibitor, fluorescence	–	–	IC50	9410 µM
CCC[N+]1(CC)CCN(c2ccc(C#N)cc2)CC1	CHRNA9	ion current, agonist, two-electrode voltage clamp	–	oocytes	EC50	1.9 µM
